Screens from PubChem BioAssay.
ABHD5 PLIN5 PPI = inhibitors of human ABHD5-perilipin-5 interaction | Q00G26+Q8WTS1 | Split G. princeps luciferase complementation, luminescence, 4 h | inhibition, % at 4 µM | hit rate 0.78% among 360,000 | AID 602281;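 active = inhibition above the mean inhibition across every tested compound plus 3 SD, cut at about 22% in these data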;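 note: 0% = DMSO only wells and the 100% control is not disclosed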
CHOP UPR activ = activators of apoptotic arm of unfolded protein response (CHOP); CHO-CHOP luciferase reporter, UPR activation, luminescence; percent of tunicamycin response over DMSO baseline; activation, % at 10 µM; hit rate 0.34% among 330,000; AID 449763;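 active = at 10 µM dose, activation of 40% or more, normalized to positive control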;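 note: 100% = tunicamycin at 10 µg/mL and 0% = DMSO alone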
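Assay system: CHO cells with stable CHOP pathway luciferase reporter; Buffer or medium: F12 plus 10% serum; Times: 16-18 h cell attachment, then 6 h compound exposure, 37 °C; Signal: luciferase luminescence; Read-out basis: percent activation relative to tunicamycin control; Control set: tunicamycin high control, DMSO low control.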
Exocytosis inh = blocks lytic granule exocytosis; inhibition, % at 10 µM; hit rate 0.66% among 360,000; TALL-104 LAMP-1 surface exposure, flow cytometry; cells stimulated with thapsigargin and PMA;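 active = inhibition above about 55%, limit read from the data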
Mdm2-MdmX inh = human Mdm2/MdmX binding inhibition; O15151+Q00987; AID 485346; SaOS-2 split-luciferase Mdm2/MdmX complementation, luminescence; hit rate 3% among 330,000; inhibition, % at 8 µM;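 active = inhibition of at least 50% at 8 µM in the primary screen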
UPR XBP1 act = adaptive UPR (XBP1) activation. CHO-XBP1 luciferase reporter, IRE1-XBP1 UPR activation, luminescence; percent of tunicamycin response, DMSO as zero. hit rate 0.33% among 330,000. activation, % at 20 µM. AID 463104;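 active = versus positive control, 20 µM dose yields 30% or more activation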;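 note: 100% = tunicamycin at 10 µg/mL and 0% = DMSO only wells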
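Test system: CHO-XBP1 luciferase reporter cells | Buffer or medium: Serum-containing F12 medium, 10% FBS | Schedule: 6 h compound exposure at 37 °C, 5% CO2 | Detection: Steady-Glo luciferase glow luminescence, 10 min after reagent addition | Read-out basis: Activation, % of tunicamycin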
Mdm2-MdmX conf = confirmation of human Mdm2/MdmX interaction inhibitors. hit rate 55% among 10,000. inhibition, % at 8 µM. Mdm2-MdmX binding, luminescent assay. shares compounds with Mdm2-MdmX inh; in the data active = inhibition above about 40%
FLuc counter = inhibits full-length luciferase, flagging false Mdm2/MdmX hits | shares compounds with Mdm2-MdmX inh | SaOS-2 full-length luciferase counterscreen, luminescence | inhibition, % at 8 µM | hit rate 77% among 6,200;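 active = mean inhibition at 8 µM reaching about 37%, which flags the compound as non-specific, limit read from the data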;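 note: p53-null SaOS-2 cells with luciferase driven by a doxycycline-inducible promoter; compound on cells about two nights before reading with doxycycline added after day one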
Starred values were filed as active, the others as inactive. Shown are actives, neighbours in structure and some others; about 4% of the full set was active somewhere.

`CN(C#N)c1nc(N2CCOCC2)nc(N2CCOCC2)n1` gave ABHD5 PLIN5 PPI -3.2, CHOP UPR activ 0.1, Exocytosis inh -1.3, Mdm2-MdmX inh 7.5 and UPR XBP1 act 0.4.
`N#Cc1c(-c2cccc([N+](=O)[O-])c2)nc2n(c1=O)CCS2` gave ABHD5 PLIN5 PPI 4.6, CHOP UPR activ 0.8, Exocytosis inh -19.3, Mdm2-MdmX inh 5.7 and UPR XBP1 act 0.0.
Cc1nc2ccc(NC(=O)/C=C/C(=O)O)cc2nc1C was read as ABHD5 PLIN5 PPI 4.4, CHOP UPR activ 0.0, Exocytosis inh 7.3, Mdm2-MdmX inh -18.7 and UPR XBP1 act -0.2.
Screening O=C(CCCN1C(=O)/C(=C\c2cccs2)SC1=S)Nc1ccccn1 returned ABHD5 PLIN5 PPI 1.1, CHOP UPR activ -0.7, Exocytosis inh 1.1, Mdm2-MdmX inh 70.4*, UPR XBP1 act -1.2, Mdm2-MdmX conf 63.7* and FLuc counter 38.2*.
Screening Cc1cc2nn(-c3cccc4ccccc34)nc2cc1N returned ABHD5 PLIN5 PPI -32.5, CHOP UPR activ 2.7, Exocytosis inh 0.9, Mdm2-MdmX inh -49.0 and UPR XBP1 act 4.5.
For CCOc1ccc(OCCCC(=O)NNC(=O)c2ccncc2)cc1 the results were ABHD5 PLIN5 PPI 6.6, CHOP UPR activ 0.2, Exocytosis inh -0.1, Mdm2-MdmX inh 22.9 and UPR XBP1 act 3.1.
`CCOC(=O)C1(CCOC)CCN(Cc2cccc(OCc3ccccc3)c2)CC1` gave ABHD5 PLIN5 PPI 1.9, CHOP UPR activ -0.1, Exocytosis inh -4.5, Mdm2-MdmX inh 7.8 and UPR XBP1 act 1.6.
For CCOc1ccccc1NC(=O)C(=O)N/N=C/c1cc(Br)ccc1O the results were ABHD5 PLIN5 PPI 0.8, CHOP UPR activ -2.6, Exocytosis inh -0.8, Mdm2-MdmX inh 75.9*, UPR XBP1 act -1.7, Mdm2-MdmX conf 83.3* and FLuc counter 39.1*.
CC(C)c1ccc(NC(=O)C2CCN(c3ncnc4c3nc3n4CCCCC3)CC2)cc1 was read as ABHD5 PLIN5 PPI -3.6, CHOP UPR activ -0.3, Exocytosis inh -7.6, Mdm2-MdmX inh 72.4*, UPR XBP1 act -1.3 and Mdm2-MdmX conf 29.5.
O=C1[C@@H](Oc2ccccc2)[C@@H](c2ccncc2)N1c1ccccc1 was read as ABHD5 PLIN5 PPI 1.7, CHOP UPR activ 1.3, Exocytosis inh -2.9, Mdm2-MdmX inh 53.0*, UPR XBP1 act -1.0, Mdm2-MdmX conf 48.5* and FLuc counter 47.7*.
`CCOCCc1nnc(NC(=O)Cc2ccc(Br)cc2)s1` gave ABHD5 PLIN5 PPI 4.6, CHOP UPR activ -0.1, Exocytosis inh -1.6, Mdm2-MdmX inh -5.8 and UPR XBP1 act -4.0.
Cc1cccc(NC(=S)N=Nc2c(O)n(C)c3ccc(S(=O)(=O)N4CCOCC4)cc23)c1 was read as ABHD5 PLIN5 PPI -2.2, CHOP UPR activ 8.1, Exocytosis inh 5.7, Mdm2-MdmX inh 54.2*, UPR XBP1 act -0.5, Mdm2-MdmX conf 53.8* and FLuc counter 64.1*.
Screening CN1CCC(N(C)S(=O)(=O)c2ccc(NC(=O)COc3ccc(Br)cc3Cl)cc2)CC1 returned ABHD5 PLIN5 PPI 8.1, CHOP UPR activ 2.8, Exocytosis inh -1.1, Mdm2-MdmX inh 62.8*, UPR XBP1 act 0.8, Mdm2-MdmX conf 55.7* and FLuc counter 72.3*.
For Cc1ccc(NC(=O)Cn2cnc3sc(C(=O)NCCN(C)C)c(C)c3c2=O)cc1Cl the results were CHOP UPR activ 0.0, Mdm2-MdmX inh 22.2 and UPR XBP1 act -0.5.
`CC(C)C(NC(=O)Cc1ccccc1[N+](=O)[O-])C(C)C` gave ABHD5 PLIN5 PPI 0.0, CHOP UPR activ 0.8, Exocytosis inh 2.3, Mdm2-MdmX inh 7.3 and UPR XBP1 act 1.0.
Screening CC(=O)Nc1ccc(NC(=O)Nc2ccc3c(c2)N(C)C(=O)CS3)cc1 returned ABHD5 PLIN5 PPI 0.7, CHOP UPR activ -0.4, Exocytosis inh -0.5, Mdm2-MdmX inh 39.6 and UPR XBP1 act 1.1.
For Cc1nn(-c2ccccc2)c(C)c1/C=N/NC(=O)c1cc(-c2cccs2)[nH]n1 the results were ABHD5 PLIN5 PPI -10.0, CHOP UPR activ 4.4, Exocytosis inh 20.0, Mdm2-MdmX inh 69.8*, UPR XBP1 act 11.0, Mdm2-MdmX conf 56.1* and FLuc counter 77.8*.
Screening O=C(Nc1ccc(Br)c(C(F)(F)F)c1)c1ccc(C(F)(F)F)cc1 returned ABHD5 PLIN5 PPI -6.3, CHOP UPR activ 15.0, Exocytosis inh 52.2, Mdm2-MdmX inh 95.6*, UPR XBP1 act 8.1, Mdm2-MdmX conf 58.9* and FLuc counter 28.7.
C=CCn1c(SCC(=O)NCc2ccco2)nc2sc3c(c2c1=O)CCCC3 was read as ABHD5 PLIN5 PPI -3.0, CHOP UPR activ -0.6, Exocytosis inh 2.9, Mdm2-MdmX inh 2.4 and UPR XBP1 act -4.2.
For CC1(C)CC(N=Cc2c(O)n(Cc3ccc4c(c3)OCO4)c(=O)c3ccccc23)CC(C)(C)N1 the results were ABHD5 PLIN5 PPI 13.0, CHOP UPR activ 3.0, Exocytosis inh 33.1, Mdm2-MdmX inh 93.1*, UPR XBP1 act -1.4, Mdm2-MdmX conf 39.5 and FLuc counter 68.9*.
Cc1nc(SCc2nc3cc(Cl)c(F)cc3[nH]2)c2oc3ccccc3c2n1 was read as ABHD5 PLIN5 PPI -2.1, CHOP UPR activ -0.5, Exocytosis inh -8.4, Mdm2-MdmX inh 91.7*, UPR XBP1 act 7.4, Mdm2-MdmX conf 42.2* and FLuc counter 31.6.
For O=C(CCl)Nc1cn(-c2ccccc2)nc1-c1ccccc1 the results were ABHD5 PLIN5 PPI 6.4, CHOP UPR activ 5.9, Exocytosis inh 10.6, Mdm2-MdmX inh 75.0*, UPR XBP1 act -4.7, Mdm2-MdmX conf 32.7 and FLuc counter 33.7.
For CCN1CCN(CCCNC(=O)c2ccc(/C=C3/Oc4ccccc4N(Cc4cccc(C)c4)C3=O)cc2)CC1 the results were ABHD5 PLIN5 PPI 1.1, CHOP UPR activ 15.2, Exocytosis inh 46.0, Mdm2-MdmX inh 100.4*, UPR XBP1 act 1.3 and Mdm2-MdmX conf 32.8.
For Clc1ccc(OCCN2CCCCC2)cc1Cl the results were ABHD5 PLIN5 PPI 4.8, CHOP UPR activ -0.2, Exocytosis inh -2.0, Mdm2-MdmX inh -9.7 and UPR XBP1 act -1.8.
Cc1cc2nc(-c3ccc(SCC(=O)Nc4ccc(S(=O)(=O)N5CCCC5)cc4)nc3)[nH]c2cc1C was read as ABHD5 PLIN5 PPI -8.2, CHOP UPR activ 1.2, Exocytosis inh -0.9, Mdm2-MdmX inh 69.3*, UPR XBP1 act 0.7 and Mdm2-MdmX conf -7.7.
Screening O=C1C=C(c2ccc3cc[nH]c3c2)C[C@@H](c2ccc3c(c2)OCO3)C1 returned ABHD5 PLIN5 PPI 2.5, CHOP UPR activ 0.4, Exocytosis inh -5.0, Mdm2-MdmX inh 56.7*, UPR XBP1 act 1.7, Mdm2-MdmX conf 56.6* and FLuc counter 52.6*.
Screening Cc1nnc2n(-c3ccccc3)c(=O)c3c4c(sc3n12)COC(C(C)C)C4 (configuration not stated) returned ABHD5 PLIN5 PPI 4.7, CHOP UPR activ -2.4, Exocytosis inh -5.4, Mdm2-MdmX inh 28.2 and UPR XBP1 act -2.0.
`CCNC(=O)N(C)c1c(CC)nc2ccc(C(=O)N3CCN(C(C)=O)CC3)cn12` gave ABHD5 PLIN5 PPI 3.0 and Exocytosis inh 0.5.
